ChEMBL document CHEMBL1938313, “Influence of the skeleton on the cytotoxicity of flavonoids” (Bioorg Med Chem, 2012)
Each block holds one compound with its values, some of them ahead of it.

Experiments:
KB [1] = test: Cytotoxicity against human KB cells assessed as growth inhibition at 10 '-6 M after 72 hrs by MTS assay; assay type: functional; settings: read-out: GI
How it was run: (§1)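 Cells seeded at 600 per well, dosed 24 h later from DMSO stocks over 0.5 nM–10 µM (DMSO 1% final in controls). KB was grown in D-MEM with 10% fetal calf serum; HL60 in complete RPMI. After 72 h, MTS was added for 3 h at 37 °C and A490 read. Inhibition % = (1 − OD treated/OD control) × 100, in triplicate; IC50 runs were in duplicate.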

HL-60 [2] = test: Induction of apoptosis in human HL60 cells assessed as viable cells at 100 nM after 24 hrs using annexin-V-PE/7-AAD staining by flow cytometry analysis (reference value: 90.8 %); assay type: functional; settings: HL-60, 24 h, read-out: Activity
HL-60 [3] = test: Induction of apoptosis in human HL60 cells assessed as late apoptotic cells at 100 nM after 24 hrs using annexin-V-PE/7-AAD staining by flow cytometry analysis (reference value: 0.8 %); assay type: functional
HL-60 [4] = test: Induction of apoptosis in human HL60 cells assessed as late apoptotic cells at 100 nM after 48 hrs using annexin-V-PE/7-AAD staining by flow cytometry analysis (reference value: 0.6 %); assay type: functional
HL-60 [5] = test: Induction of apoptosis in human HL60 cells assessed as early apoptotic cells at 100 nM after 48 hrs using annexin-V-PE/7-AAD staining by flow cytometry analysis (reference value: 14.7 %); assay type: functional
HL-60 [6] = test: Induction of apoptosis in human HL60 cells assessed as early apoptotic cells at 100 nM after 24 hrs using annexin-V-PE/7-AAD staining by flow cytometry analysis (reference value: 7.5 %); assay type: functional
HL-60 [7] = test: Induction of apoptosis in human HL60 cells assessed as viable cells at 100 nM after 48 hrs using annexin-V-PE/7-AAD staining by flow cytometry analysis (reference value: 83.9 %); assay type: functional; settings: HL-60, 48 h, read-out: Activity
HL-60 [8] = test: Cell cycle arrest in human HL60 cells assessed as accumulation at G2/M phase at 20 nM after 48 hrs by propidium iodide based flow cytometry analysis (reference value: 23.9 %); assay type: functional
HL-60 [9] = test: Cell cycle arrest in human HL60 cells assessed as accumulation at G0/G1 phase at 20 nM after 48 hrs by propidium iodide based flow cytometry analysis (reference value: 51.2 %); assay type: functional
HL-60 [10] = test: Cell cycle arrest in human HL60 cells assessed as accumulation at Sub G1 phase at 20 nM after 48 hrs by propidium iodide based flow cytometry analysis (reference value: 4 %); assay type: functional
HL-60 [11] = test: Cell cycle arrest in human HL60 cells assessed as accumulation at G0/G1 phase at 20 nM after 24 hrs by propidium iodide based flow cytometry analysis (reference value: 50.6 %); assay type: functional
HL-60 [12] = test: Cell cycle arrest in human HL60 cells assessed as accumulation at S phase at 20 nM after 48 hrs by propidium iodide based flow cytometry analysis (reference value: 20.9 %); assay type: functional
HL-60 [13] = test: Cell cycle arrest in human HL60 cells assessed as accumulation at S phase at 20 nM after 24 hrs by propidium iodide based flow cytometry analysis (reference value: 22.3 %); assay type: functional
HL-60 [14] = test: Cell cycle arrest in human HL60 cells assessed as accumulation at Sub G1 phase at 20 nM after 24 hrs by propidium iodide based flow cytometry analysis (reference value: 2.3 %); assay type: functional
HL-60 [15] = test: Cell cycle arrest in human HL60 cells assessed as accumulation at G2/M phase at 20 nM after 24 hrs by propidium iodide based flow cytometry analysis (reference value: 24.8 %); assay type: functional
HL-60 [16] = test: Cell cycle arrest in human HL60 cells assessed as accumulation at Sub G1 phase at 100 nM after 48 hrs by propidium iodide based flow cytometry analysis (reference value: 4 %); assay type: functional
HL-60 [17] = test: Cell cycle arrest in human HL60 cells assessed as accumulation at S phase at 100 nM after 24 hrs by propidium iodide based flow cytometry analysis (reference value: 22.3 %); assay type: functional
HL-60 [18] = test: Cell cycle arrest in human HL60 cells assessed as accumulation at S phase at 100 nM after 48 hrs by propidium iodide based flow cytometry analysis (reference value: 20.9 %); assay type: functional
HL-60 [19] = test: Cell cycle arrest in human HL60 cells assessed as accumulation at G2/M phase at 100 nM after 24 hrs by propidium iodide based flow cytometry analysis (reference value: 24.8 %); assay type: functional
HL-60 [20] = test: Cytotoxicity against human HL60 cells after 72 hrs by MTS assay; assay type: functional, cell-based; settings: HL-60, 72 h; how it was run: as §1
KB [21] = test: Cytotoxicity against human KB cells after 72 hrs by MTS assay; assay type: functional, cell-based; how it was run: as §1
HL-60 [22] = test: Cell cycle arrest in human HL60 cells assessed as accumulation at G2/M phase at 100 nM after 48 hrs by propidium iodide based flow cytometry analysis (reference value: 23.9 %); assay type: functional
HL-60 [23] = test: Cell cycle arrest in human HL60 cells assessed as accumulation at G0/G1 phase at 100 nM after 48 hrs by propidium iodide based flow cytometry analysis (reference value: 51.2 %); assay type: functional
HL-60 [24] = test: Cell cycle arrest in human HL60 cells assessed as accumulation at Sub G1 phase at 100 nM after 24 hrs by propidium iodide based flow cytometry analysis (reference value: 2.3 %); assay type: functional
Ovis aries = organism: Ovis aries; test: Inhibition of sheep brain tubulin polymerization at 2 x 10 '-5 M after 10 mins by turbidimetry
How it was run: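 Microtubule protein was purified from sheep brain by two assembly/disassembly cycles (37 °C/0 °C) in 100 mM MES pH 6.6, 1 mM EGTA, 0.5 mM MgCl2. Compound in DMSO (1 µL) was added to 150 µL microtubule solution, incubated 10 min at 37 °C then 5 min at 0 °C, and turbidity read at 350 nm. Single tests were at ~2 × 10^-5 M; IC50 was also expressed relative to deoxypodophyllotoxin IC50.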

HL-60 [25] = test: Cell cycle arrest in human HL60 cells assessed as accumulation at G0/G1 phase at 100 nM after 24 hrs by propidium iodide based flow cytometry analysis (reference value: 50.6 %); assay type: functional

Structure (SMILES): COc1ccc(/C=C2\Oc3c(OC)c(OC)c(OC)c(O)c3C2=O)cc1[N+](=O)[O-]
inhibition of growth at 1 µM (KB [1]): 0%

Structure (SMILES): COc1cccc2c1C(=O)c1c(O)c3c(c(O)c1C2=O)C[C@@](O)(C(=O)CO)C[C@@H]3O[C@H]1C[C@H](N)[C@H](O)[C@H](C)O1 [DOXORUBICIN]
viability at 0.1 µM (HL-60 [2]): 81%
Activity (HL-60 [3]): 0.9%
Activity (HL-60 [4]): 1.9%
Activity (HL-60 [5]): 68%
Activity (HL-60 [6]): 17.8%
viability at 0.1 µM (HL-60 [7]): 29.8%

Structure (SMILES): COc1ccc(-c2cc(=O)c3c(O)c(OC)c(OC)c(OC)c3o2)cc1N
inhibition of growth at 1 µM (KB [1]): 96%

Structure (SMILES): COc1cc([C@@H]2c3cc4c(cc3C[C@H]3COC(=O)[C@@H]32)OCO4)cc(OC)c1OC [DESOXYPODOPHYLLOTOXIN]
Activity (HL-60 [8]): 29.8%
Activity (HL-60 [9]): 23.5%
Activity (HL-60 [10]): 34.1%
Activity (HL-60 [11]): 25.2%
Activity (HL-60 [12]): 37.7%
Activity (HL-60 [13]): 9.5%
Activity (HL-60 [14]): 7.7%
Activity (HL-60 [15]): 57.6%

Structure (SMILES): COc1cc(OC)c(/C=C2\Oc3c(OC)c(OC)c(OC)c(O)c3C2=O)cc1N
inhibition of growth at 1 µM (KB [1]): 0%

Structure (SMILES): COc1ccc(/C=C/C(=O)c2c(O)c(OC)c(OC)c(OC)c2OC)cc1N
inhibition of growth at 1 µM (KB [1]): 11%

Structure (SMILES): COc1ccc(-c2coc3c(OC)c(OC)c(OC)c(O)c3c2=O)cc1[N+](=O)[O-]
inhibition of growth at 1 µM (KB [1]): 18%

inhibition (Ovis aries): 21%
Structure (SMILES): COc1ccc(/C=C2\Oc3c(cc(OC)c(OC)c3OC)C2=O)cc1O
Activity (HL-60 [16]): 21.1%
Activity (HL-60 [17]): 20.6%
Activity (HL-60 [18]): 25.6%
Activity (HL-60 [19]): 24.7%
viability at 0.1 µM (HL-60 [2]): 81.1%
Activity (HL-60 [3]): 1.1%
IC50 (HL-60 [20]): 0.12 µM
IC50 (KB [21]): 0.11 µM
Activity (HL-60 [4]): 1.1%
Activity (HL-60 [22]): 18.2%
Activity (HL-60 [5]): 24.9%
Activity (HL-60 [23]): 35.1%
Activity (HL-60 [24]): 14.4%
Activity (HL-60 [6]): 16.8%
Activity (HL-60 [25]): 40.3%
viability at 0.1 µM (HL-60 [7]): 73.3%
inhibition of growth at 1 µM (KB [1]): 100%

Structure (SMILES): COc1ccc(C2COc3c(OC)c(OC)c(OC)c(O)c3C2=O)cc1N (stereo unspecified)
inhibition of growth at 1 µM (KB [1]): 4%

inhibition (Ovis aries): 12%
Structure (SMILES): COc1cc(OC)c(/C=C2\Oc3c(cc(OC)c(OC)c3OC)C2=O)cc1N
inhibition of growth at 1 µM (KB [1]): 0%

Structure (SMILES): COc1ccc(/C=C2\Oc3c(OC)c(OC)c(OC)c(OC)c3C2=O)cc1N
inhibition of growth at 1 µM (KB [1]): 0%
